Data from ChEMBL document CHEMBL3351658, “Exploring human parainfluenza virus type-1 hemagglutinin-neuraminidase as a target for inhibitor discovery” (J Med Chem, 2014).

How the values were obtained:
[1] = test system: LLC-MK2; test: (§1) Cytotoxicity against rhesus monkey LLC-MK2 cells assessed as cell viability at 250 uM after 48 hrs by alamar blue assay; format: cell-based, Macaca mulatta; settings: llc-mk2, 48 h, 250 µM
Summary of the method: (§2)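 LLC-MK2 cells were kept in EMEM with 1% glutamine (200 mM) and 2% FBS at 37 °C under 5% CO2. They were exposed in triplicate to 250 µM of each compound for 48 h. Viability was read by MTT or AlamarBlue assay.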

[2] = Inhibition of hemagglutinin activity of human parainfluenza virus 1 C35 hemagglutinin-neuraminidase incubated for 20 mins in presence of chicken red blood cells; design: species or system Human respirovirus 1
Summary of the method: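 HI used hPIV-1 strain C-35 grown in LLC-MK2 cells, with clarified supernatant ultrafiltered ≥10-fold. Compounds were diluted in PBS, mixed with virus (1 HAU final) and held 20 min at room temperature. Ice-cold 0.5% chicken RBC were added on ice, then 1 h 30 min at 4 °C. Run in duplicate, maximum 250 µM. IC50 is the concentration matching agglutination of a 0.5 HAU virus-only well.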

[3] = test system: LLC-MK2; test: (§3) Cytotoxicity against rhesus monkey LLC-MK2 cells assessed as cell viability at 250 uM after 48 hrs by MTT assay; format: cell-based, Macaca mulatta; settings: llc-mk2, 48 h, 250 µM; summary of the method: as §2
[4] = as §1; format: cell-based, Macaca mulatta; settings: LLC-MK2 cells, read-out: Activity; summary of the method: as §2
[5] = as §3; format: cell-based, Macaca mulatta; settings: LLC-MK2 cells, read-out: Activity; summary of the method: as §2

CC(=O)N[C@H]1[C@H]([C@H](O)[C@H](O)CO)OC(C(=O)[O-])=C[C@@H]1N=[N+]=[N-].[Na+]
Activity [1]: Non-toxic
IC50 [2]: 3500 nM
Activity [3]: Non-toxic

CC(=O)N[C@H]1[C@H]([C@H](O)[C@H](O)CO)OC(C(=O)[O-])=C[C@@H]1O.[Na+]
Activity [1]: Non-toxic
IC50 [2]: 15900 nM
Activity [3]: Non-toxic

CC(=O)N[C@H]1[C@H]([C@H](O)[C@H](O)CO)OC(C(=O)[O-])=C[C@@H]1N.[Na+]
Activity [1]: Non-toxic
IC50 [2]: > 250000 nM
Activity [3]: Non-toxic

CC(=O)N[C@H]1[C@H]([C@H](O)[C@H](O)CO)OC(C(=O)[O-])=C[C@@H]1NC(=N)N.[Na+]
Activity [1]: Non-toxic
IC50 [2]: > 250000 nM
Activity [3]: Non-toxic

CC(C)C(=O)N[C@H]1[C@H]([C@H](O)[C@H](O)CO)OC(C(=O)[O-])=C[C@@H]1N=[N+]=[N-].[Na+]
Activity [1]: Non-toxic
IC50 [2]: 80 nM
Activity [3]: Non-toxic

CC(C)C(=O)N[C@H]1[C@H]([C@H](O)[C@H](O)CO)OC(C(=O)O)=C[C@@H]1O
viability at 48 h, 250 µM [4]: 93%
IC50 [2]: 490 nM
viability at 48 h, 250 µM [5]: 93%

CC(C)C(=O)N[C@H]1[C@H]([C@H](O)[C@H](O)CO)OC(C(=O)[O-])=C[C@@H]1N.[Na+]
Activity [1]: Non-toxic
IC50 [2]: 7290 nM
Activity [3]: Non-toxic

CC(C)C(=O)N[C@H]1[C@H]([C@H](O)[C@H](O)CO)OC(C(=O)[O-])=C[C@@H]1NC(=N)N.[Na+]
Activity [1]: Non-toxic
IC50 [2]: > 250000 nM
Activity [3]: Non-toxic

[N-]=[N+]=N[C@H]1C=C(C(=O)[O-])O[C@@H]([C@H](O)[C@H](O)CO)[C@@H]1NC(=O)C1CC1.[Na+]
Activity [1]: Non-toxic
IC50 [2]: 320 nM
Activity [3]: Non-toxic

[N-]=[N+]=N[C@H]1C=C(C(=O)[O-])O[C@@H]([C@H](O)[C@H](O)CO)[C@@H]1NC(=O)C1CCC1.[Na+]
Activity [1]: Non-toxic
IC50 [2]: 930 nM
Activity [3]: Non-toxic

CCC(C)C(=O)N[C@H]1[C@H]([C@H](O)[C@H](O)CO)OC(C(=O)[O-])=C[C@@H]1N=[N+]=[N-].[Na+] (some centres not stated)
Activity [1]: Non-toxic
IC50 [2]: 320 nM
Activity [3]: Non-toxic

C/C=C(\C)C(=O)N[C@H]1[C@H]([C@H](O)[C@H](O)CO)OC(C(=O)[O-])=C[C@@H]1N=[N+]=[N-].[Na+]
Activity [1]: Non-toxic
IC50 [2]: 3000 nM
Activity [3]: Non-toxic

CC(O)C(=O)N[C@H]1[C@H]([C@H](O)[C@H](O)CO)OC(C(=O)[O-])=C[C@@H]1N=[N+]=[N-].[Na+] (some centres not stated)
Activity [1]: Non-toxic
IC50 [2]: 40000 nM
Activity [3]: Non-toxic

CC(CO)C(=O)N[C@H]1[C@H]([C@H](O)[C@H](O)CO)OC(C(=O)[O-])=C[C@@H]1N=[N+]=[N-].[Na+] (some centres not stated)
Activity [1]: Non-toxic
IC50 [2]: 3000 nM
Activity [3]: Non-toxic
